Reference: ChEMBL document CHEMBL4765263, “Design, synthesis, biological evaluation of 6-(2-amino-1H-benzo[d]imidazole-6-yl)quinazolin-4(3H)-one derivatives as novel anticancer agents with Aurora kinase inhibition” (Eur J Med Chem, 2020)

Columns and labels:
MDA-MB-231 = assay: Cytotoxicity against human MDA-MB-231 cells assessed as reduction in cell viability incubated for 72 hrs by MTT assay; type: functional, cell-based; details: MDA-MB-231, 72 h
How it was run: (§1)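 MTT viability assay. Cells kept in DMEM with 10% FBS at 37 °C and 5% CO2. Seeded at 5×10^3 cells per well and exposed to a range of compound concentrations from 20 mM DMSO stocks. IC50 is the mean of triplicate measurements.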

PC-3 = assay: Cytotoxicity against human PC-3 cells assessed as reduction in cell viability incubated for 72 hrs by MTT assay; type: functional, cell-based; details: PC-3, 72 h; how it was run: as §1
SH-SY5Y = assay: Cytotoxicity against human SH-SY5Y cells assessed as reduction in cell viability incubated for 72 hrs by MTT assay; type: functional, cell-based; how it was run: as §1
[1] = Solubility of compound in water; type: physicochemical; details: buffer

solubility [1] | Compound | IC50 (MDA-MB-231) | IC50 (PC-3) | IC50 (SH-SY5Y)
– | CCC(=O)Nc1nc2ccc(-c3ccc4ncn(CCN5CCCCC5)c(=O)c4c3)cc2[nH]1 | 1.23 µM | 6.57 µM | 4.02 µM
Soluble | COC(=O)Nc1nc2ccc(-c3ccc4ncn(CCN5CCOCC5)c(=O)c4c3)cc2[nH]1 | > 20 µM | > 20 µM | > 20 µM
– | CCCCn1cnc2ccc(-c3ccc4nc(NC(=O)CC)[nH]c4c3)cc2c1=O | > 20 µM | > 20 µM | > 20 µM
– | CCC(=O)Nc1nc2ccc(-c3ccc4ncn(C)c(=O)c4c3)cc2[nH]1 | 13.5 µM | > 20 µM | 18.1 µM
– | CCS(=O)(=O)Nc1nc2ccc(-c3ccc4ncn(C)c(=O)c4c3)cc2[nH]1 | > 20 µM | > 20 µM | > 20 µM
– | CCC(=O)Nc1nc2ccc(-c3ccc4nc(CN5CCOCC5)n(C)c(=O)c4c3)cc2[nH]1 | 0.94 µM | 1.65 µM | 1.08 µM
– | CCS(=O)(=O)Nc1nc2ccc(-c3ccc4ncn(CC(=O)N5CCOCC5)c(=O)c4c3)cc2[nH]1 | > 20 µM | > 20 µM | > 20 µM
– | O=C(Nc1nc2ccc(-c3ccc4ncn(CCN5CCOCC5)c(=O)c4c3)cc2[nH]1)C1CCCCC1 | 10.2 µM | 16.5 µM | 14.2 µM
– | CCCCC(=O)Nc1nc2ccc(-c3ccc4ncn(CCN5CCOCC5)c(=O)c4c3)cc2[nH]1 | 3.85 µM | 6.54 µM | 4.19 µM
– | O=C(Nc1nc2ccc(-c3ccc4ncn(CCN5CCOCC5)c(=O)c4c3)cc2[nH]1)N1CCOCC1 | > 20 µM | > 20 µM | > 20 µM
